Data on three molecules can be found in ChEMBL document CHEMBL3120152, “The bat flower: a source of microtubule-destabilizing and -stabilizing compounds with synergistic antiproliferative actions” (J Nat Prod, 2013).

Test [1] concerns SK-OV-3. The test can be described thus: Cytotoxicity against human SKOV3 cells expressing MDR1 after 72 hrs by SRB assay. The conditions noted are these: SK-OV-3, 72 h.
Test [2] deals with HeLa. Put plainly: Cytotoxicity against human HeLa cells expressing beta3-tubulin containing alanine residue at 277 after 72 hrs by SRB assay.
Test [3] relates to HeLa. The test can be described thus: Cytotoxicity against human HeLa cells after 72 hrs by SRB assay.
Test [4] concerns the target T1, Tubulin (Sus scrofa) (UniProt P02554+P02550). The test can be described thus: Inhibition of purified pig brain tubulin polymerization at 25 uM by spectrophotometry. The method, boiled down: (§1)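 Purified porcine brain tubulin with GTP in glycerol buffer, given vehicle or 10 or 25 μM compound. Assembly followed as turbidity, absorbance at 340 nm over time. Rate and extent of polymerization compared with vehicle.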

Test [5] relates to SK-OV-3. Put plainly: Cytotoxicity against human SKOV3 cells after 72 hrs by SRB assay. As to conditions: SK-OV-3, 72 h.
Test [6] has as its system SK-OV-3. The test can be described thus: Resistance ratio of IC50 for human SKOV3 cells expressing MDR1 to IC50 for human SKOV3 cells. It is filed as functional. The method, boiled down: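 Relative resistance = SRB-assay IC50 in Pgp-overexpressing SK-OV-3/MDR-1-6/6 divided by IC50 in parental SK-OV-3. Both lines were grown in basal medium Eagle with Earle's salts, 10% FBS and 25−50 μg/mL gentamicin.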

Test [7] has as its target T1, Tubulin (Sus scrofa). Put plainly: Displacement of colchicine from purified pig brain tubulin by fluorescence assay in presence of GTP. The method, boiled down: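 Purified tubulin mixed with colchicine and GTP, plus a range of compound concentrations. Colchicine bound to tubulin fluoresces, so displacement is read as loss of that fluorescence. CA-4 used as positive control; 3 replicates, standard deviations.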

Test [8] concerns the target T1, Tubulin (Sus scrofa). The test can be described thus: Inhibition of purified pig brain tubulin polymerization by spectrophotometry. The method, boiled down: as §1
In test [9] the test system is HeLa. The test can be described thus: Cell cycle arrest in human HeLa cells assessed as accumulation at G2/M phase at 5 uM by flow cytometry. It is filed as functional, cell-based. The method, boiled down: (§2)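 HeLa cells grown in basal medium Eagle with Earle's salts, 10% FBS and 25−50 μg/mL gentamicin, given vehicle or 5 μM compound. Cell cycle distribution read by flow cytometry. Mitotic spindle shape viewed by indirect immunofluorescence of tubulin.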

Test [10] relates to HeLa. Put plainly: Resistance ratio of IC50 for human HeLa cells expressing beta3-tubulin containing alanine residue at […] to IC50 for human HeLa cells. The class given is functional. The gist of the method:
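Relative resistance = SRB-assay IC50 in WTβIII cells divided by IC50 in parental HeLa. Both lines were grown in basal medium Eagle with Earle's salts, 10% FBS and 25−50 μg/mL gentamicin.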

The subject of test [11] is HeLa. Put plainly: Antimitotic activity in human HeLa cells assessed as abberent multiple spindle asters at 5 uM by indirect immunofluorescence assay relative to vehicle-treated control. It is filed as functional, cell-based. The method, boiled down: as §2
Test [12] deals with T1, Tubulin (Sus scrofa). As to conditions: 2 to 3 uM.

The structures appear in SMILES notation. pIC50: −log10 of the molar value. The source made the active and inactive calls. The rule behind the calls is not given here.

T1 sequence (P02550 whole entry, looked up): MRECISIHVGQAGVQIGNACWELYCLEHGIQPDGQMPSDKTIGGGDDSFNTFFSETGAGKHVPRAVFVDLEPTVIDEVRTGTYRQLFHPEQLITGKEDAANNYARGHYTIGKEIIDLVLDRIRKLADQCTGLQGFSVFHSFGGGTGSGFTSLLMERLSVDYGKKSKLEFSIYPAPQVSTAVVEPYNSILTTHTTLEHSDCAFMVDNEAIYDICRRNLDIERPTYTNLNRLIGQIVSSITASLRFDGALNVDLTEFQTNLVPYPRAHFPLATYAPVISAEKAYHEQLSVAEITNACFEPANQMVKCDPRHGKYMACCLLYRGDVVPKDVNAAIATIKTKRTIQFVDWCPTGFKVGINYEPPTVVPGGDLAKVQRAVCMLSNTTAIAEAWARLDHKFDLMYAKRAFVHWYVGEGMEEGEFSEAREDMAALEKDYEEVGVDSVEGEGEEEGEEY
T1 sequence (P02554 whole entry, looked up): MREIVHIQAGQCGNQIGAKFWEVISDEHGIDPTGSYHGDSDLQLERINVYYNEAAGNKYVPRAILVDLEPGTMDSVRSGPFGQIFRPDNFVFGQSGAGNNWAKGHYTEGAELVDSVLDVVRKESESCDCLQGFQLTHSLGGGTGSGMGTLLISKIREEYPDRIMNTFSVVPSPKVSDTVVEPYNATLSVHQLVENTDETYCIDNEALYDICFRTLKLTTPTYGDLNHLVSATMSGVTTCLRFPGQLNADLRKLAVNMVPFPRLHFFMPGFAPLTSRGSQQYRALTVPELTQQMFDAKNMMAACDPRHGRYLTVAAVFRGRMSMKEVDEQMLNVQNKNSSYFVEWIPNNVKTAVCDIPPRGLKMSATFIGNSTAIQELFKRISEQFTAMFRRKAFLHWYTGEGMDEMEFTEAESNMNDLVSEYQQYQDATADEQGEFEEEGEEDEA

Regarding `COc1cc(OC)c(CCC(=O)c2ccc(OC)c(O)c2)c(OC)c1`, the negative-log IC50 (pIC50) in the test on SK-OV-3 [1] is 5.65; in the test with HeLa [2], 6.16; in the test with HeLa [3], 6.24; in the test with SK-OV-3 [5], 6.09. For the same molecule, the inhibition against Tubulin (Sus scrofa) [4] was 50%; at Tubulin (Sus scrofa) [7], “Dose-dependent effect”; on Tubulin (Sus scrofa) [8], “Dose-dependent effect”. Besides, the “Ratio IC50” value in the test with SK-OV-3 [6] amounted to 2.7; in the test with HeLa [10], 1.2. The outcome in the test with HeLa [9] and in the test on HeLa [11] was Active.
For `CC(=O)O[C@@H]1[C@H]2[C@H]3[C@H]([C@H](OC(C)=O)[C@H](OC(C)=O)[C@]2(C)[C@@H]2[C@@H]1[C@]1(C)C(=C[C@H]2C)OC(=O)[C@@]1(C)O)[C@]1(C)[C@H](C[C@@H]2O[C@@H]2[C@@H]1OC(C)=O)C(=O)[C@@H]3O`, the outcome with HeLa [9] and with HeLa [11] was Active.
On Tubulin (Sus scrofa) [12], `COc1ccc(/C=C\c2cc(OC)c(OC)c(OC)c2)cc1O` yielded an inhibition of 50%.
